ChEMBL document CHEMBL3808349, “Antineoplastic Agents. 585. Isolation of Bridelia ferruginea Anticancer Podophyllotoxins and Synthesis of 4-Aza-podophyllotoxin Structural Modifications” (2016)
Converted amounts (≈) assume the structure as drawn.

Experiments:
Format in all cases: functional
[1] = Growth inhibition of human BxPC3 cells measured after 48 hrs by sulforhodamine B assay; conditions: BXPC-3, 48 h
In short: (§1)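 Cells were seeded in RPMI1640 with 5% fetal bovine serum and incubated 24 h before serial dilutions of sample were added. After 48 h exposure, cells were fixed with trichloroacetic acid and stained with sulforhodamine B, and optical density was read by plate reader.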

[2] = Growth inhibition of human DU145 cells measured after 48 hrs by sulforhodamine B assay; conditions: DU-145, 48 h; in short: as §1
[3] = Growth inhibition of human SF268 cells measured after 48 hrs by sulforhodamine B assay; conditions: SF-268, 48 h; in short: as §1
P388 = experiment: Growth inhibition of mouse P388 cells measured after 48 hrs by sulforhodamine B assay; conditions: P388, 48 h, read-out: ED50 (the source's name)
NCI-H460 = experiment: Growth inhibition of human NCI-H460 cells measured after 48 hrs by sulforhodamine B assay; conditions: NCI-H460, 48 h; in short: as §1
MCF7 = experiment: Growth inhibition of human MCF7 cells measured after 48 hrs by sulforhodamine B assay; conditions: MCF7, 48 h; in short: as §1
[4] = Growth inhibition of human KM20L2 cells measured after 48 hrs by sulforhodamine B assay; conditions: KM-20L2, 48 h; in short: as §1

Compound | GI50 [1] [µg/mL] | GI50 [2] [µg/mL] | GI50 [3] [µg/mL] | EC50 (P388) [µg/mL] | GI50 (NCI-H460) [µg/mL] | GI50 (MCF7) [µg/mL] | GI50 [4] [µg/mL]
O=C1OCC2=C1C(c1cccc3c1OCO3)c1cc3c(cc1N2)OCO3 (centres undefined) | 0.065 (≈ 0.185 µM) | 0.041 (≈ 0.117 µM) | 0.0089 (≈ 0.0253 µM) | 0.17 (≈ 0.484 µM) | 0.021 (≈ 0.0598 µM) | 0.0039 (≈ 0.0111 µM) | 
COc1cc([C@@H]2c3cc4c(c(O)c3C[C@H]3COC(=O)[C@@H]32)OCO4)cc(OC)c1OC [BETA-PELTATIN A] | 0.0012 (≈ 0.0029 µM) | 0.0021 (≈ 0.00507 µM) | 0.0004 (≈ 0.000965 µM) | 0.0031 (≈ 0.00748 µM) | 0.00077 (≈ 0.00186 µM) | 0.00055 (≈ 0.00133 µM) | 0.0076 (≈ 0.0183 µM)
COc1cc(C2C3=C(COC3=O)N(C)c3cc4c(cc32)OCO4)cc(OC)c1OC (centres undefined) | 0.049 (≈ 0.119 µM) | 0.026 (≈ 0.0632 µM) | 0.029 (≈ 0.0705 µM) | 0.027 (≈ 0.0656 µM) | 0.032 (≈ 0.0778 µM) | 0.034 (≈ 0.0826 µM) | 0.032 (≈ 0.0778 µM)
COc1cc(C2C3=C(COC3=O)N(CCc3ccc(F)cc3)c3cc4c(cc32)OCO4)cc(OC)c1OC (centres undefined) | 0.9 (≈ 1.73 µM) | 2.5 (≈ 4.81 µM) | 0.52 (≈ 1 µM) | 3.3 (≈ 6.35 µM) | 2.3 (≈ 4.43 µM) | 0.42 (≈ 0.808 µM) | 2.4 (≈ 4.62 µM)
COc1cc(C2C3=C(COC3=O)Nc3cc(OC)c(OC)c(OC)c32)cc(Br)c1OC (centres undefined) | 0.56 (≈ 1.14 µM) | 0.42 (≈ 0.853 µM) | 0.11 (≈ 0.223 µM) | 0.11 (≈ 0.223 µM) | 0.35 (≈ 0.711 µM) | 0.12 (≈ 0.244 µM) | 
COc1cc(C2C3=C(COC3=O)N(CCN3CCCCC3)c3cc4c(cc32)OCO4)cc(OC)c1OC (centres undefined) | 4.4 (≈ 8.65 µM) | > 10 | > 10 | 1.7 (≈ 3.34 µM) | > 10 | > 10 | > 10
COc1cc(C2C3=C(COC3=O)N(CCc3ccc(F)cc3)c3cc4c(cc32)OCO4)cc(OC)c1O (centres undefined) | 1.4 (≈ 2.77 µM) | 0.38 (≈ 0.752 µM) | 0.48 (≈ 0.95 µM) | 0.21 (≈ 0.415 µM) | 0.36 (≈ 0.712 µM) | 0.34 (≈ 0.673 µM) | 
COc1cc(C2C3=C(COC3=O)Nc3cc4c(cc32)OCO4)cc(OC)c1O (centres undefined) | 0.028 (≈ 0.073 µM) | 0.033 (≈ 0.0861 µM) | 0.026 (≈ 0.0678 µM) | 0.028 (≈ 0.073 µM) | 0.027 (≈ 0.0704 µM) | 0.025 (≈ 0.0652 µM) | 0.032 (≈ 0.0835 µM)
COc1cc(C2C3=C(COC3=O)N(CCN3CCOCC3)c3cc4c(cc32)OCO4)cc(OC)c1OC (centres undefined) | 3.5 (≈ 6.86 µM) | 2 (≈ 3.92 µM) | 2.6 (≈ 5.09 µM) | 2.6 (≈ 5.09 µM) | 3 (≈ 5.88 µM) | 0.89 (≈ 1.74 µM) | 2.5 (≈ 4.9 µM)
COc1cc(C2C3=C(COC3=O)N(C3CCCC3)c3cc4c(cc32)OCO4)cc(OC)c1O (centres undefined) | 0.53 (≈ 1.17 µM) | 0.41 (≈ 0.908 µM) | 0.39 (≈ 0.864 µM) |  | 0.33 (≈ 0.731 µM) | 0.32 (≈ 0.709 µM) | 2.1 (≈ 4.65 µM)
COc1ccc(C2C3=C(COC3=O)Nc3cc(OC)c(OC)c(OC)c32)cc1O (centres undefined) | 6.5 (≈ 16.3 µM) | > 10 | 7.3 (≈ 18.3 µM) | 0.78 (≈ 1.95 µM) | 10.1 (≈ 25.3 µM) | 7 (≈ 17.5 µM) | 
COc1cc([C@@H]2c3cc4c(c(O[C@@H]5O[C@H](CO)[C@@H](O)[C@H](O)[C@H]5O)c3C[C@H]3COC(=O)[C@@H]32)OCO4)cc(OC)c1OC | > 1 | > 1 | 0.27 (≈ 0.468 µM) | 0.21 (≈ 0.364 µM) | 0.28 (≈ 0.486 µM) | 0.85 (≈ 1.47 µM) | > 1
COc1cc(C2C3=C(COC3=O)N(CCCO)c3cc4c(cc32)OCO4)cc(OC)c1OC (centres undefined) | 0.48 (≈ 1.05 µM) | 0.49 (≈ 1.08 µM) | 0.36 (≈ 0.79 µM) | 0.28 (≈ 0.615 µM) | 0.33 (≈ 0.725 µM) | 0.34 (≈ 0.746 µM) | 0.38 (≈ 0.834 µM)
COc1cc(C2C3=C(COC3=O)Nc3cc4c(cc32)OCO4)cc(OC)c1OC (centres undefined) |  |  |  | 0.0018 (≈ 0.00453 µM) |  |  | 
COc1cc(-c2c3c(nc4cc5c(cc24)OCO5)COC3=O)cc(OC)c1OC | 4.1 (≈ 10.4 µM) | 2.4 (≈ 6.07 µM) | 2.4 (≈ 6.07 µM) | 3.6 (≈ 9.11 µM) | 2.8 (≈ 7.08 µM) | 3.4 (≈ 8.6 µM) | 2.1 (≈ 5.31 µM)
